Measurements taken from ChEMBL document CHEMBL2146475, “A novel bitriazolyl acyclonucleoside endowed with dual antiproliferative and immunomodulatory activity” (J Med Chem, 2012).
The source made the active and inactive calls. The rule behind the calls is not given here.

Legend:
MIA PaCa-2 [1] = assay: Cytotoxicity against multidrug-resistant human MIAPaCa2 cells assessed as cell viability at 50 uM after 48 hrs by MTT assay; assay type: functional, cell-based
In short: (§1)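 Cells left untreated or incubated at 50 μM for 48 h, with gemcitabine 50 μM as reference. Viability read by MTT.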

MIA PaCa-2 [2] = assay: Cytotoxicity against multidrug-resistant human MIAPaCa2 cells assessed as cell viability after 48 hrs by MTT assay; assay type: functional, cell-based
In short: (§2)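 Cells left untreated or incubated with compound over 50 nM to 200 μM for 48 h. Viability read by MTT. Values are mean SE of three independent experiments, and IC50 is taken from the dose-response curves.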

MIA PaCa-2 [3] = assay: Cell cycle arrest in multidrug-resistant human MIAPaCa2 cells assessed as accumulation at sub-G0/G1 phase after 48 hrs by propidium iodide staining based FACS flow cytometry (reference value: 1.17%); assay type: functional
MIA PaCa-2 [4] = assay: Induction of apoptosis in multidrug-resistant human MIAPaCa2 cells assessed as necrotic cells after 48 hrs using AnnexinV-FITC conjugated 7- AAD staining by flow cytometry (reference value: 0.17%); assay type: functional
MIA PaCa-2 [5] = assay: Induction of apoptosis in multidrug-resistant human MIAPaCa2 cells assessed as late apoptotic cells after 48 hrs using AnnexinV-FITC conjugated 7- AAD staining by flow cytometry (reference value: 0.21%); assay type: functional
MIA PaCa-2 [6] = assay: Induction of apoptosis in multidrug-resistant human MIAPaCa2 cells assessed as early apoptotic cells after 48 hrs using AnnexinV-FITC conjugated 7- AAD staining by flow cytometry (reference value: 2.54%); assay type: functional
MIA PaCa-2 [7] = assay: Induction of apoptosis in multidrug-resistant human MIAPaCa2 cells assessed as increase in caspase-3/7 activity after 48 hrs by caspase-Glo 3/7 assay; assay type: functional, cell-based
In short: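 MiaPaCa-2 cells treated 48 h, with untreated and gemcitabine references. Caspase-3/7 activity measured. Run in triplicate.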

MIA PaCa-2 [8] = assay: Induction of apoptosis in multidrug-resistant human MIAPaCa2 cells assessed as increase in DNA/histone nucleosome release after 48 hrs by ELISA relative to control; assay type: functional
In short: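 MiaPaCa-2 cells treated 48 h, with untreated and gemcitabine references. Cytoplasmic DNA/histone nucleosome release detected by ELISA and compared with untreated cells. Run in triplicate.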

MCF7 [9] = assay: Cytotoxicity against human MCF7 cells assessed as cell viability after 48 hrs by MTT assay; assay type: functional, cell-based; in short: as §2
[10] = target: T1, Toll-like receptor 7 (Mus musculus) (UniProt P58681); assay: Activation of TLR7 in C57BL/6 mouse bone marrow dendritic cells assessed as increase of IL6 production after 24 hrs by ELISA; assay type: cell-based
T1 sequence (whole entry): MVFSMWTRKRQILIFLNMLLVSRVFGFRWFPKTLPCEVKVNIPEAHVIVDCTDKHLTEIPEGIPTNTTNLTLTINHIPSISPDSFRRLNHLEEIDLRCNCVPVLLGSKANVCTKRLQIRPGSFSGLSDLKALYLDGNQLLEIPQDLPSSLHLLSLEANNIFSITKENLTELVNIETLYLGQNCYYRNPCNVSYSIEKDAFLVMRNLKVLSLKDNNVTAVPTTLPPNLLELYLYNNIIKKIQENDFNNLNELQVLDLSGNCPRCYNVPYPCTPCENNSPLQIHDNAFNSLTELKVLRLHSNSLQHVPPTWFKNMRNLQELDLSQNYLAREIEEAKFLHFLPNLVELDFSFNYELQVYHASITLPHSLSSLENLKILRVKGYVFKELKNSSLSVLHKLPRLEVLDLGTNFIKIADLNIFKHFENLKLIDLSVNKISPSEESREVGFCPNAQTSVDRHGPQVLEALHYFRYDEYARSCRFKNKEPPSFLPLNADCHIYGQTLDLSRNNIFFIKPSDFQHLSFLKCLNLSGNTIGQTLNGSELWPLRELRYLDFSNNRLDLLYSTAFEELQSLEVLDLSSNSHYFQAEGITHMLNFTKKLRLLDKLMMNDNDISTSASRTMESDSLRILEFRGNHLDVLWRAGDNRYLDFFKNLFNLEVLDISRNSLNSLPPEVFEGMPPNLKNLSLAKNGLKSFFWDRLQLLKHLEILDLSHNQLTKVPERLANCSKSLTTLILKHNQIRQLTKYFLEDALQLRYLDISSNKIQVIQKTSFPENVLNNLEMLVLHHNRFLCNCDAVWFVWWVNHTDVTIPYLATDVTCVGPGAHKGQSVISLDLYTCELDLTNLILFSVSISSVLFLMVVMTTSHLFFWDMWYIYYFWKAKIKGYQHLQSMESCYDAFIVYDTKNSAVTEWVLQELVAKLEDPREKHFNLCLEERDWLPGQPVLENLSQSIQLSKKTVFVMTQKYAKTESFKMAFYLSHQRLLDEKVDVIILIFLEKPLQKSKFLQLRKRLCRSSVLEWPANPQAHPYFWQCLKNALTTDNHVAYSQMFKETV
In short: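 Bone marrow dendritic cells from wild-type mice, left untreated or stimulated with two doses for 24 h. IL-6 in culture supernatants measured by ELISA. Mean SD of four mice per group.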

Dendritic cell [11] = assay: Immunostimulatory activity against wild type C57BL/6 mouse bone marrow dendritic cells assessed as increase in IL-12p40 level at 3 to 10 uM after 24 hrs by ELISA; assay type: functional, cell-based
In short: (§3)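 Bone marrow dendritic cells from wild-type, TLR3−/−, TLR7−/− and TLR9−/− mice, left untreated or stimulated with different doses for 24 h. IL-12p40 protein in culture supernatants measured by ELISA.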

Dendritic cell [12] = assay: Immunostimulatory activity against TLR3-deficient C57BL/6 mouse bone marrow dendritic cells assessed as increase in IL-12p40 level at 3 to 10 uM after 24 hrs by ELISA; assay type: functional, cell-based; in short: as §3
Dendritic cell [13] = assay: Immunostimulatory activity against TLR9-deficient C57BL/6 mouse bone marrow dendritic cells assessed as increase in IL-12p40 level at 3 to 10 uM after 24 hrs by ELISA; assay type: functional, cell-based; in short: as §3
Dendritic cell [14] = assay: Immunostimulatory activity against TLR7-deficient C57BL/6 mouse bone marrow dendritic cells assessed as increase in IL-12p40 level at 10 uM after 24 hrs by ELISA; assay type: functional, cell-based; in short: as §3
Capan-2 [15] = assay: Cytotoxicity against human Capan2 cells assessed as cell viability at 50 uM after 48 hrs by MTT assay; assay type: functional, cell-based; in short: as §1
PANC-1 [16] = assay: Cytotoxicity against human PANC1 cells assessed as cell viability at 50 uM after 48 hrs by MTT assay; assay type: functional, cell-based; in short: as §1
PC-3 [17] = assay: Cytotoxicity against human PC3 cells assessed as cell viability at 50 uM after 48 hrs by MTT assay; assay type: functional, cell-based; in short: as §1
HeLa [18] = assay: Cytotoxicity against human HeLa cells assessed as cell viability at 50 uM after 48 hrs by MTT assay; assay type: functional, cell-based; in short: as §1
MCF7 [19] = assay: Cytotoxicity against human MCF7 cells assessed as cell viability at 50 uM after 48 hrs by MTT assay; assay type: functional, cell-based; in short: as §1
Capan-2 [20] = assay: Cytotoxicity against human Capan2 cells assessed as cell viability after 48 hrs by MTT assay; assay type: functional, cell-based; in short: as §2
PANC-1 [21] = assay: Cytotoxicity against human PANC1 cells assessed as cell viability after 48 hrs by MTT assay; assay type: functional, cell-based; in short: as §2
PC-3 [22] = assay: Cytotoxicity against human PC3 cells assessed as cell viability after 48 hrs by MTT assay; assay type: functional, cell-based; in short: as §2
HeLa [23] = assay: Cytotoxicity against human HeLa cells assessed as cell viability after 48 hrs by MTT assay; assay type: functional, cell-based; in short: as §2

In the case of `COC(=O)c1nc(-c2cn(Cc3ccc4cc5ccccc5cc4c3)nn2)n(COCCOC(C)=O)n1`, the Activity (MIA PaCa-2 [1]) is reported as “inactive”.

In the case of `COC(=O)c1nc(-c2cn(Cc3ccc4ccc5cccc6ccc3c4c56)nn2)nn1COCCOC(C)=O`, the Activity (MIA PaCa-2 [1]) is reported as “inactive”.

With `COC(=O)c1nc(C#Cc2ccc3ccc4cccc5ccc2c3c45)n(COCCOC(C)=O)n1` the Activity (MIA PaCa-2 [1]) was “inactive”.

With `NC(=O)c1nc(-c2cn(Cc3ccc4ccc5cccc6ccc3c4c56)nn2)n(COCCO)n1` the Activity (MIA PaCa-2 [2]) was “Active”.

`COC(=O)c1nc(-c2cn(Cc3ccc4ccccc4c3)nn2)n(COCCOC(C)=O)n1` was tested, and the Activity (MIA PaCa-2 [1]) was “inactive”.

With `COC(=O)c1nc(-c2cn(Cc3ccc4ccc5cccc6ccc3c4c56)nn2)n([C@@H]2O[C@H](COC(C)=O)[C@@H](OC(C)=O)[C@H]2OC(C)=O)n1` the Activity (MIA PaCa-2 [2]) was “inactive”.

`COC(=O)c1nc(-c2cn(Cc3ccccc3)nn2)n(COCCOC(C)=O)n1` was tested, and the Activity (MIA PaCa-2 [1]) was “inactive”.

In the case of `Nc1ccn([C@@H]2O[C@H](CO)[C@@H](O)C2(F)F)c(=O)n1` [GEMCITABINE], the Activity (MIA PaCa-2 [3]) is reported as 7.9%, the Activity (MIA PaCa-2 [4]) is reported as 0.35% and the Activity (MIA PaCa-2 [5]) is reported as 0.86%. The Activity (MIA PaCa-2 [6]) was 10.47%, the Activity (MIA PaCa-2 [7]) was “Active” and the Activity (MIA PaCa-2 [8]) was “Active”.

For `COC(=O)c1nc(-c2cn(Cc3ccc4ccc5cccc6ccc3c4c56)nn2)n(COCCOC(C)=O)n1`, the Activity (MCF7 [9]) was “Dose-dependent effect”, the IC50 (MCF7 [9]; MCF7, 48 h) was ≤ 10 µM and the Activity (MIA PaCa-2 [3]) was 36.9%. The Activity (MIA PaCa-2 [4]) was 0.41%, the Activity (MIA PaCa-2 [5]) was 22.44% and the Activity (MIA PaCa-2 [6]) was 28.48%. The Activity (MIA PaCa-2 [7]) was “Active”, the Activity [10] was “Dose-dependent effect” and the Activity (Dendritic cell [11]) was “Active”. The Activity (Dendritic cell [12]) was “Active”, the Activity (Dendritic cell [13]) was “Active” and the Activity (Dendritic cell [14]) was “inactive”. For the same compound, the “fold change (FC)” value (MIA PaCa-2 [8]) was 15, the Activity (MIA PaCa-2 [1]) was “Active” and the Activity (Capan-2 [15]) was “Active”. For the same compound, the Activity (PANC-1 [16]) was “Active”, the Activity (PC-3 [17]) was “Active” and the Activity (HeLa [18]) was “Active”. For the same compound, the Activity (MCF7 [19]) was “Active”, the Activity (MIA PaCa-2 [2]) was “Dose-dependent effect” and the IC50 (MIA PaCa-2 [2]; MIA PaCa-2, 48 h) was ≤ 10 µM. For the same compound, the Activity (Capan-2 [20]) was “Dose-dependent effect”, the IC50 (Capan-2 [20]; Capan-2, 48 h) was ≤ 10 µM and the Activity (PANC-1 [21]) was “Dose-dependent effect”. For the same compound, the IC50 (PANC-1 [21]; PANC-1, 48 h) was ≤ 10 µM, the Activity (PC-3 [22]) was “Dose-dependent effect” and the IC50 (PC-3 [22]; PC-3, 48 h) was ≤ 10 µM. The Activity (HeLa [23]) was “Dose-dependent effect” and the IC50 (HeLa [23]) was ≤ 10 µM.

With `COC(=O)c1nc(Nc2ccc3ccc4cccc5ccc2c3c45)n(COCCOC(C)=O)n1` the Activity (MIA PaCa-2 [1]) was “inactive”.

`COC(=O)c1nc(-c2cn(-c3ccc4ccc5cccc6ccc3c4c56)nn2)n(COCCOC(C)=O)n1` was tested, and the Activity (MIA PaCa-2 [1]) was “inactive”.

For `COC(=O)c1nc(CCc2ccc3ccc4cccc5ccc2c3c45)n(COCCOC(C)=O)n1`, the Activity (MIA PaCa-2 [1]) was “inactive”.
